For one test, the target named is 5-hydroxytryptamine receptor 6 (Homo sapiens, UniProt P50406). The test can be described thus: Displacement of [3H]LSD form human recombinant 5HT6 receptor. The essentials:
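Membranes prepared from cells engineered to recombinantly express human 5-HT6 receptors; competitive radioligand binding with [3H]LSD; affinity reported as pKi (−log M).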
5-hydroxytryptamine receptor 6, sequence (P50406 whole entry): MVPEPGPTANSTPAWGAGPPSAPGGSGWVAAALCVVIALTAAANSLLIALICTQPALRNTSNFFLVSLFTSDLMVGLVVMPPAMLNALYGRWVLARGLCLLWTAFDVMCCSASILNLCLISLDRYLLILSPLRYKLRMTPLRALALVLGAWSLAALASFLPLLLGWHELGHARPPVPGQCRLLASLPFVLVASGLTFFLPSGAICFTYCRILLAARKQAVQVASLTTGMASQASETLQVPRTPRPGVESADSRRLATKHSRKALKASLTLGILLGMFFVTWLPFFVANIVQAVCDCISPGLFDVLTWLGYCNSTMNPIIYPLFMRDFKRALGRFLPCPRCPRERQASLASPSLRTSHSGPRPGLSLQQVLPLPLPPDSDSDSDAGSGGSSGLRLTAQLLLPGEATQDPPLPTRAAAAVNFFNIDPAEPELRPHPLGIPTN
Cytochrome P450 2D6, sequence (P10635 whole entry): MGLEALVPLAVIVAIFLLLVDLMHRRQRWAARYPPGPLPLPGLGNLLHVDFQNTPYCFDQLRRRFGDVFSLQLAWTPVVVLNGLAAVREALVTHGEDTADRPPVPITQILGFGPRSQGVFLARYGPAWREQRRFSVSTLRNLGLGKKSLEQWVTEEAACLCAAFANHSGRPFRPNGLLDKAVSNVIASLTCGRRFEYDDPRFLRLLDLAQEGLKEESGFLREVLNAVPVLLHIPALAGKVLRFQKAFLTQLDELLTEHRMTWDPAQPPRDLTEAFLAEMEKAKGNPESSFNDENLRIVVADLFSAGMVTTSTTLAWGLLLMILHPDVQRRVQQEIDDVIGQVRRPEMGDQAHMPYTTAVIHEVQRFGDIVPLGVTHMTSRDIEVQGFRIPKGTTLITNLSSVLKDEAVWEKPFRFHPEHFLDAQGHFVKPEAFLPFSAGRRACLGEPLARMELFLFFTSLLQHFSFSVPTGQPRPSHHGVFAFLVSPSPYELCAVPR
Usually Ki stands for the equilibrium dissociation constant of an inhibitor or competing ligand from its target. In the case of `CNC(=O)NC[C@@H]1CCCc2cc(S(=O)(=O)c3cccc(F)c3)ccc21`, the Ki is 0.398 nM.

Consider `CN(C)C(=O)NC[C@@H]1CCCc2cc(S(=O)(=O)c3cccc(F)c3)ccc21`, for which the Ki is 2.51 nM.

As to `CC(=O)NC[C@@H]1CCCc2cc(S(=O)(=O)c3ccccc3)cc(F)c21`, the inhibition constant Ki was 0.316 nM.

For `CN(C)S(=O)(=O)NC[C@@H]1CCCc2cc(S(=O)(=O)c3cccc(F)c3)ccc21`, the Ki is 2 nM.

For the compound `O=S(=O)(c1cccc(F)c1)c1ccc2c(c1)CCC[C@H]2CNS(=O)(=O)C(F)(F)F`, the inhibition constant Ki is 31.6 nM.

As for `N=C(N)NC(=O)C[C@@H]1CCCc2cc(S(=O)(=O)c3cccc(F)c3)ccc21`, the inhibition constant (Ki) is 0.631 nM.

As to `CC(C)(O)C(=O)NC[C@@H]1CCCc2cc(S(=O)(=O)c3cccc(F)c3)ccc21`, the Ki is 2 nM.

For `CS(=O)(=O)NC[C@@H]1CCCc2cc(S(=O)(=O)c3cccc(F)c3)ccc21`, the inhibition constant (Ki) is 0.2 nM.

Take `CN(C[C@@H]1CCCc2cc(S(=O)(=O)c3cccc(F)c3)ccc21)S(C)(=O)=O`: the inhibition constant Ki is 0.398 nM.

On to `CC(=O)NC[C@@H]1CCCc2cc(S(=O)(=O)c3cccc(F)c3)ccc21`, for which the Ki is 0.126 nM.

For the compound `CN(C)CC(=O)NC[C@@H]1CCCc2cc(S(=O)(=O)c3cccc(F)c3)ccc21`, the Ki was 0.398 nM.

Regarding `O=C1CN(C[C@@H]2CCCc3cc(S(=O)(=O)c4cccc(F)c4)ccc32)CCN1`, the Ki is 6.31 nM.

With `O=S(=O)(c1cccc(F)c1)c1cc(F)c2c(c1)CCC[C@H]2CNCCO`, the Ki was 0.158 nM.

Turning to `COCC(=O)NC[C@@H]1CCCc2cc(S(=O)(=O)c3cccc(F)c3)ccc21`, the Ki was 0.794 nM.

For the compound `CC(C)(C)C(=O)NC[C@@H]1CCCc2cc(S(=O)(=O)c3cccc(F)c3)ccc21`, the Ki was 3.98 nM.

For the compound `NC(=O)NC[C@@H]1CCCc2cc(S(=O)(=O)c3cccc(F)c3)cc(F)c21`, the Ki is 0.2 nM.

`O=C(CO)NC[C@@H]1CCCc2cc(S(=O)(=O)c3cccc(F)c3)cc(F)c21`: the inhibitory constant (Ki) was 0.251 nM.

As for `NS(=O)(=O)NC[C@@H]1CCCc2cc(S(=O)(=O)c3cccc(F)c3)ccc21`, the Ki is 0.126 nM.

In the case of `NC[C@@H]1CCCc2cc(S(=O)(=O)c3cncs3)ccc21`, the Ki was 0.794 nM.

For `NC[C@@H]1CCCc2cc(S(=O)(=O)c3c[nH]c4ccccc34)ccc21`, the Ki was 0.0501 nM.

With `COC(=O)NC[C@@H]1CCCc2cc(S(=O)(=O)c3cccc(F)c3)ccc21`, the inhibition constant Ki is 1.58 nM.

`CC(=O)N(C)C[C@@H]1CCCc2cc(S(=O)(=O)c3cccc(F)c3)ccc21`: the Ki is 1.58 nM.

For `CNC(=O)CNC[C@@H]1CCCc2cc(S(=O)(=O)c3cccc(F)c3)ccc21`, the inhibition constant Ki was 1 nM.

As for `O=S(=O)(c1cccc(F)c1)c1ccc2c(c1)CCC[C@H]2CNCCO`, the Ki is 0.126 nM.

In the case of `COCCNC[C@@H]1CCCc2cc(S(=O)(=O)c3cccc(F)c3)ccc21`, the Ki is 0.251 nM.

In the case of `CNCC1CCCc2cc(S(=O)(=O)c3ccccc3)ccc21` (stereo unspecified), the inhibitory constant (Ki) is 0.316 nM.

For the compound `O=S(=O)(c1ccccc1)c1ccc2c(c1)CCCC2CNc1ncccn1` (stereo unspecified), the inhibitory constant (Ki) was 25.1 nM.

In the case of `CS(=O)(=O)c1cccc(S(=O)(=O)c2ccc3c(c2)CCC[C@H]3CN)c1`, the Ki is 3.98 nM.

Consider `O=C(CO)NC[C@@H]1CCCc2cc(S(=O)(=O)c3cccc(F)c3)ccc21`, for which the Ki is 0.1 nM.

In the case of `N#Cc1cccc(S(=O)(=O)c2ccc3c(c2)CCC[C@H]3CN)c1`, the Ki was 0.501 nM.

On to `NC[C@@H]1CCCc2cc(S(=O)(=O)c3cc[nH]c3)ccc21`, for which the inhibitory constant (Ki) is 0.316 nM.

Turning to `O=C(NC[C@@H]1CCCc2cc(S(=O)(=O)c3cccc(F)c3)ccc21)c1ncc[nH]1`, the Ki was 15.8 nM.

Take `CN(C)CC1CCCc2cc(S(=O)(=O)c3ccccc3)ccc21` (stereo unspecified): the Ki is 0.0631 nM.

`CNCC(=O)NC[C@@H]1CCCc2cc(S(=O)(=O)c3cccc(F)c3)ccc21`: the Ki is 0.158 nM.

Take `CNC[C@@H]1CCCc2cc(S(=O)(=O)c3cc[nH]c3)ccc21`: the Ki was 0.158 nM.

In the case of `Cn1ccc(S(=O)(=O)c2ccc3c(c2)CCC[C@H]3CN)c1`, the Ki is 7.94 nM.

Take `NC[C@@H]1CCCc2cc(S(=O)(=O)c3cn[nH]c3)ccc21`: the inhibitory constant (Ki) is 2 nM.

As to `O=C(NC[C@@H]1CCCc2cc(S(=O)(=O)c3cccc(F)c3)ccc21)[C@H]1CCCN1`, the inhibition constant Ki was 0.631 nM.

`O=S(=O)(c1cccc(F)c1)c1ccc2c(c1)CCC[C@H]2CN1CC(O)C1`: the Ki is 0.1 nM.

Consider `CN(C[C@@H]1CCCc2cc(S(=O)(=O)c3cccc(F)c3)ccc21)C(N)=O`, for which the inhibitory constant (Ki) is 39.8 nM.

On to `O=S(=O)(c1cccc(F)c1)c1ccc2c(c1)CCC[C@H]2CN1CCCS1(=O)=O`, for which the Ki is 31.6 nM.

Regarding `N=C(N)NCC1CCCc2cc(S(=O)(=O)c3ccccc3)ccc21` (stereo unspecified), the Ki is 0.158 nM.

Regarding `CC(=N)NCC1CCCc2cc(S(=O)(=O)c3ccccc3)ccc21` (stereo unspecified), the Ki is 0.631 nM.

Consider `O=C1CN=C(NC[C@@H]2CCCc3cc(S(=O)(=O)c4cccc(F)c4)ccc32)N1`, for which the inhibition constant (Ki) was 0.1 nM.

As for `O=C(NC[C@@H]1CCCc2cc(S(=O)(=O)c3cccc(F)c3)ccc21)c1ccc[nH]1`, the Ki was 5.01 nM.

`NC[C@@H]1CCCc2cc(S(=O)(=O)c3cc(F)cc4[nH]cnc34)ccc21`: the Ki is 5.01 nM.

Consider `NC(=O)CNC[C@@H]1CCCc2cc(S(=O)(=O)c3cccc(F)c3)ccc21`, for which the inhibition constant Ki was 0.1 nM.

Turning to `CN(CC(N)=O)C[C@@H]1CCCc2cc(S(=O)(=O)c3cccc(F)c3)ccc21`, the Ki is 1.26 nM.

For `NC[C@@H]1CCCc2cc(S(=O)(=O)c3ccccc3)ccc21`, the Ki was 0.158 nM.

With `NC[C@@H]1CCCc2cc(S(=O)(=O)c3cccc(O)c3)ccc21`, the inhibition constant (Ki) is 0.251 nM.

Take `COc1cccc(S(=O)(=O)c2ccc3c(c2)CCC[C@H]3CN)c1`: the Ki is 0.398 nM.

`NC[C@@H]1CCCc2cc(S(=O)(=O)c3cccc(F)c3)ccc21`: the Ki is 0.0794 nM.

In the case of `O=S(=O)(O)CCCNC[C@@H]1CCCc2cc(S(=O)(=O)c3cccc(F)c3)ccc21`, the Ki is 1.26 nM.

As for `NCC(=O)NC[C@@H]1CCCc2cc(S(=O)(=O)c3cccc(F)c3)ccc21`, the Ki was 0.316 nM.

For `NC[C@@H]1CCCc2cc(S(=O)(=O)Cc3ccccc3)ccc21`, the inhibition constant (Ki) is 158 nM.

With `NC[C@@H]1CCCc2cc(S(=O)(=O)C3CCCCC3)ccc21`, the Ki was > 1000 nM.

`CN(C[C@@H]1CCCc2cc(S(=O)(=O)c3cccc(F)c3)ccc21)S(N)(=O)=O`: the Ki was 3.98 nM.

As for `CNS(=O)(=O)NC[C@@H]1CCCc2cc(S(=O)(=O)c3cccc(F)c3)ccc21`, the inhibitory constant (Ki) was 1 nM.

On to `NC(=O)NC[C@@H]1CCCc2cc(S(=O)(=O)c3cccc(F)c3)ccc21` [LANDIPIRDINE], for which the Ki is 0.2 nM.

Tested on in a further test: not listed separately
As to the kind of experiment: Inhibition of CYP450. In kind it is ADME.
Usually IC50 stands for the concentration that inhibits the measured activity by half. Low values mean higher potency, high ones lower potency. `CC(=O)NC[C@@H]1CCCc2cc(S(=O)(=O)c3ccccc3)cc(F)c21`: the IC50 is > 15000 nM.

The next test has as its target Cytochrome P450 2D6 (Homo sapiens, UniProt P10635). As to the kind of experiment: Inhibition of CYP2D6. In kind it is ADME.
Regarding `N=C(N)NCC1CCCc2cc(S(=O)(=O)c3ccccc3)ccc21` (stereo unspecified), the IC50 was < 50 nM.

The values are drawn from ChEMBL document CHEMBL1155479, “Highly potent, non-basic 5-HT6 ligands. Site mutagenesis evidence for a second binding mode at 5-HT6 for antagonism” (Bioorg Med Chem Lett, 2010).
